Measurements as given in ChEMBL document CHEMBL3232844, “Synthesis and structure activity relationships of schweinfurthin indoles” (2014).

Key:
Assay type in all cases: functional
[1] = test system: CCRF-CEM; assay: Cytotoxicity against human CCRF-CEM cells
[2] = test system: HL-60(TB); assay: Cytotoxicity against human HL-60(TB) cells
Summary of the method: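 Tested within the NCI 60-cell-line screen, with GI50 as the read-out. Values are the average of two independent experiments. The lowest concentration tested was 10 nM.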

[3] = test system: MOLT-4; assay: Cytotoxicity against human MOLT4 cells
Summary of the method: (§1)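 Tested in a 60-cell-line human tumor panel screen; the read-out is growth inhibition, reported as GI50 for each cell line.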

[4] = test system: SR; assay: Cytotoxicity against human SR cells
Summary of the method: (§2)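 Cell line run as part of the 60-cell-line screening panel; growth inhibition was reported as a GI50 for each line.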

[5] = test system: A549; assay: Cytotoxicity against human A549 cells; summary of the method: as §1
[6] = test system: HOP-62; assay: Cytotoxicity against human HOP62 cells; summary of the method: as §1
[7] = test system: COLO 205; assay: Cytotoxicity against human COLO205 cells; summary of the method: as §1
[8] = test system: HCC 2998; assay: Cytotoxicity against human HCC2998 cells; summary of the method: as §1
[9] = test system: HCT-116; assay: Cytotoxicity against human HCT116 cells; summary of the method: as §1
[10] = Cytotoxicity against human HCT15 cells; summary of the method: as §1
[11] = test system: HT-29; assay: Cytotoxicity against human HT-29 cells; summary of the method: as §1
[12] = test system: KM12; assay: Cytotoxicity against human KM12 cells; summary of the method: as §1
[13] = test system: SF-268; assay: Cytotoxicity against human SF268 cells; summary of the method: as §1
[14] = test system: SF-295; assay: Cytotoxicity against human SF295 cells; summary of the method: as §1
[15] = test system: SF-539; assay: Cytotoxicity against human SF539 cells; summary of the method: as §1
[16] = test system: SNB-19; assay: Cytotoxicity against human SNB19 cells; summary of the method: as §1
[17] = test system: SNB-75; assay: Cytotoxicity against human SNB75 cells; summary of the method: as §2
[18] = test system: U-251; assay: Cytotoxicity against human U251 cells; summary of the method: as §2
[19] = test system: LOX IMVI; assay: Cytotoxicity against human LOXIMVI cells; summary of the method: as §1
[20] = test system: MDA-MB-435; assay: Cytotoxicity against human MDA-MB-435 cells; summary of the method: as §1
[21] = test system: NCI-H322M; assay: Cytotoxicity against human NCI-H322M cells; summary of the method: as §1
[22] = test system: NCI-H460; assay: Cytotoxicity against human NCI-H460 cells; summary of the method: as §1
[23] = test system: SK-MEL-2; assay: Cytotoxicity against human SK-MEL-2 cells; summary of the method: as §1
[24] = test system: SK-MEL-5; assay: Cytotoxicity against human SK-MEL-5 cells; summary of the method: as §1
[25] = Cytotoxicity against human UACC257 cells; summary of the method: as §2
[26] = Cytotoxicity against human UACC62 cells; summary of the method: as §2
[27] = test system: IGROV-1; assay: Cytotoxicity against human IGROV1 cells; summary of the method: as §1
[28] = Cytotoxicity against human OVCAR4 cells; summary of the method: as §1
[29] = Cytotoxicity against human OVCAR5 cells; summary of the method: as §1
[30] = Cytotoxicity against human NCI-ADR-RES cells; summary of the method: as §1
[31] = test system: SK-OV-3; assay: Cytotoxicity against human SKOV3 cells; summary of the method: as §1
[32] = test system: 786-0; assay: Cytotoxicity against human 786-0 cells; summary of the method: as §1
[33] = test system: A498; assay: Cytotoxicity against human A498 cells; summary of the method: as §1
[34] = test system: ACHN; assay: Cytotoxicity against human ACHN cells; summary of the method: as §1
[35] = test system: CAKI-1; assay: Cytotoxicity against human Caki1 cells; summary of the method: as §1
[36] = test system: SN12C; assay: Cytotoxicity against human SN12C cells; summary of the method: as §1
[37] = test system: TK-10; assay: Cytotoxicity against human TK10 cells; summary of the method: as §2
[38] = test system: PC-3; assay: Cytotoxicity against human PC3 cells; summary of the method: as §1
[39] = test system: DU-145; assay: Cytotoxicity against human DU145 cells; summary of the method: as §1
[40] = test system: MCF7; assay: Cytotoxicity against human MCF7 cells; summary of the method: as §1
[41] = test system: MDA-MB-231; assay: Cytotoxicity against human MDA-MB-231 cells; summary of the method: as §1
[42] = test system: BT-549; assay: Cytotoxicity against human BT549 cells; summary of the method: as §1
[43] = test system: T47D; assay: Cytotoxicity against human T47D cells; summary of the method: as §2
[44] = read-out: pLC50 (the source's name) (converted)

SMILES: COc1cc(/C=C/c2cc(O)c3c(CC=C(C)C)c[nH]c3c2)cc2c1O[C@]1(C)CC[C@@H](O)C(C)(C)[C@H]1C2
- GI50 [1]: 0.148 µM
- CC50 [1, 44]: 50.1 µM
- TGI ([1]; read-out: pTGI (converted)): 50.1 µM
- GI50 [2]: 0.251 µM
- CC50 [2, 44]: 50.1 µM
- TGI ([2]; read-out: pTGI (converted)): 18.6 µM
- GI50 [3]: 0.17 µM
- CC50 [3, 44]: 50.1 µM
- TGI ([3]; read-out: pTGI (converted)): 50.1 µM
- GI50 [4]: 0.295 µM
- CC50 [4, 44]: 50.1 µM
- TGI ([4]; read-out: pTGI (converted)): 50.1 µM
- GI50 [5]: 1.7 µM
- CC50 [5, 44]: 50.1 µM
- TGI ([5]; read-out: pTGI (converted)): 50.1 µM
- GI50 [6]: 0.234 µM
- CC50 [6, 44]: 50.1 µM
- GI50 [7]: 0.302 µM
- CC50 [7, 44]: 6.46 µM
- TGI ([7]; read-out: pTGI (converted)): 1.35 µM
- GI50 [8]: 3.02 µM
- CC50 [8, 44]: 50.1 µM
- TGI ([8]; read-out: pTGI (converted)): 50.1 µM
- GI50 [9]: 3.24 µM
- CC50 [9, 44]: 50.1 µM
- TGI ([9]; read-out: pTGI (converted)): 50.1 µM
- GI50 ([10]; HCT-15): 0.17 µM
- CC50 ([10]; HCT-15, read-out: pLC50 (the source's name) (converted)): 50.1 µM
- TGI ([10]; HCT-15, read-out: pTGI (converted)): 1.55 µM
- GI50 [11]: 0.132 µM
- CC50 [11, 44]: 50.1 µM
- TGI ([11]; read-out: pTGI (converted)): 2 µM
- GI50 [12]: 0.275 µM
- TGI ([12]; read-out: pTGI (converted)): 1.12 µM
- GI50 [13]: 1.02 µM
- CC50 [13, 44]: 50.1 µM
- TGI ([13]; read-out: pTGI (converted)): 50.1 µM
- GI50 ([14]; read-out: GI50): < 0.021 µM
- GI50 ([14]; read-out: pGI50 (converted)): 0.0316 µM
- CC50 [14, 44]: 0.513 µM
- TGI ([14]; read-out: pTGI (converted)): 0.135 µM
- GI50 [15]: 0.0407 µM
- CC50 [15, 44]: 2.95 µM
- TGI ([15]; read-out: pTGI (converted)): 0.257 µM
- GI50 [16]: 0.708 µM
- CC50 [16, 44]: 50.1 µM
- TGI ([16]; read-out: pTGI (converted)): 50.1 µM
- GI50 [17]: 0.055 µM
- CC50 [17, 44]: 50.1 µM
- TGI ([17]; read-out: pTGI (converted)): 50.1 µM
- GI50 [18]: 0.151 µM
- CC50 [18, 44]: 50.1 µM
- TGI ([18]; read-out: pTGI (converted)): 50.1 µM
- GI50 [19]: 0.2 µM
- CC50 [19, 44]: 50.1 µM
- TGI ([19]; read-out: pTGI (converted)): 1.17 µM
- GI50 [20]: 0.676 µM
- CC50 [20, 44]: 50.1 µM
- TGI ([20]; read-out: pTGI (converted)): 50.1 µM
- GI50 [21]: 10.5 µM
- CC50 [21, 44]: 50.1 µM
- TGI ([21]; read-out: pTGI (converted)): 50.1 µM
- GI50 [22]: 0.417 µM
- CC50 [22, 44]: 50.1 µM
- TGI ([22]; read-out: pTGI (converted)): 50.1 µM
- GI50 [23]: 0.269 µM
- CC50 [23, 44]: 50.1 µM
- TGI ([23]; read-out: pTGI (converted)): 50.1 µM
- GI50 [24]: 0.158 µM
- CC50 [24, 44]: 1.82 µM
- TGI ([24]; read-out: pTGI (converted)): 0.575 µM
- GI50 ([25]; UACC-257): 1.23 µM
- CC50 ([25]; UACC-257, read-out: pLC50 (the source's name) (converted)): 50.1 µM
- TGI ([25]; UACC-257, read-out: pTGI (converted)): 50.1 µM
- GI50 ([26]; UACC-62): 0.138 µM
- CC50 ([26]; UACC-62, read-out: pLC50 (the source's name) (converted)): 3.63 µM
- TGI ([26]; UACC-62, read-out: pTGI (converted)): 0.407 µM
- GI50 [27]: 0.417 µM
- CC50 [27, 44]: 50.1 µM
- TGI ([27]; read-out: pTGI (converted)): 50.1 µM
- GI50 ([28]; OVCAR-4): 5.25 µM
- CC50 ([28]; OVCAR-4, read-out: pLC50 (the source's name) (converted)): 50.1 µM
- TGI ([28]; OVCAR-4, read-out: pTGI (converted)): 50.1 µM
- GI50 ([29]; OVCAR-5): 15.1 µM
- CC50 ([29]; OVCAR-5, read-out: pLC50 (the source's name) (converted)): 50.1 µM
- TGI ([29]; OVCAR-5, read-out: pTGI (converted)): 50.1 µM
- GI50 [30]: 8.51 µM
- CC50 [30, 44]: 50.1 µM
- TGI ([30]; read-out: pTGI (converted)): 50.1 µM
- GI50 [31]: 3.55 µM
- LC50 [31]: 50.1 µM
- TGI ([31]; read-out: pTGI (converted)): 32.4 µM
- GI50 [32]: 0.0851 µM
- LC50 (concentration killing 50% of cells) [32]: 50.1 µM
- TGI ([32]; read-out: pTGI (converted)): 0.501 µM
- GI50 [33]: 0.129 µM
- CC50 [33, 44]: 50.1 µM
- TGI ([33]; read-out: pTGI (converted)): 0.724 µM
- GI50 [34]: 1.48 µM
- LC50 (concentration killing 50% of cells) [34]: 50.1 µM
- TGI ([34]; read-out: pTGI (converted)): 50.1 µM
- GI50 [35]: 0.263 µM
- LC50 [35]: 50.1 µM
- TGI ([35]; read-out: pTGI (converted)): 50.1 µM
- GI50 [36]: 12 µM
- LC50 [36]: 50.1 µM
- TGI ([36]; read-out: pTGI (converted)): 50.1 µM
- GI50 [37]: 7.76 µM
- LC50 [37]: 50.1 µM
- TGI ([37]; read-out: pTGI (converted)): 50.1 µM
- GI50 [38]: 0.229 µM
- LC50 [38]: 50.1 µM
- TGI ([38]; read-out: pTGI (converted)): 50.1 µM
- GI50 [39]: 3.55 µM
- LC50 (50% lethal concentration) [39]: 50.1 µM
- TGI ([39]; read-out: pTGI (converted)): 50.1 µM
- GI50 [40]: 0.355 µM
- LC50 [40]: 50.1 µM
- TGI ([40]; read-out: pTGI (converted)): 3.63 µM
- GI50 [41]: 0.724 µM
- LC50 [41]: 50.1 µM
- TGI ([41]; read-out: pTGI (converted)): 50.1 µM
- GI50 [42]: 0.107 µM
- CC50 [42, 44]: 50.1 µM
- TGI ([42]; read-out: pTGI (converted)): 13.2 µM
- GI50 [43]: 5.25 µM
- CC50 [43, 44]: 50.1 µM
- TGI ([43]; read-out: pTGI (converted)): 31.6 µM
